The subject of series [1] is Cantagalo virus. In words: Antiviral activity against Cantagalo virus in african green monkey BSC40 cells assessed inhibition of viral plaque number at 50 uM after 48 hrs post infection. The class given is functional. The conditions noted are these: BSC-40, 48 h.
Series [2] deals with Cantagalo virus. In words: Antiviral activity against Cantagalo virus in african green monkey BSC40 cells assessed inhibition of viral yield at 50 uM after 24 hrs post infection by plaque assay. It is filed as functional. The conditions noted are these: BSC-40, 24 h.
The nature of series [3]: Cytotoxicity against african green monkey BSC40 cells assessed as cell viability at 50 uM for 24 hrs by neutral red assay. The class given is cell-based, BSC-40. The conditions noted are these: chlorocebus aethiops, read-out: Activity. The method, boiled down:
(§1)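 Confluent BSC-40 cells exposed to compound for 24 h at 37 °C, 0.5% DMSO control. Neutral red (50 µg/mL) added for 3 h at 37 °C, then 50% methanol with 1% acetic acid for 20 min at room temperature. OD 490 nm read; uptake proportional to viable cells.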

Series [4] concerns Cantagalo virus. In words: Antiviral activity against Cantagalo virus in african green monkey BSC40 cells assessed as inhibition of viral protein accumulation at 100 uM after 24 hrs post infection by Western blot. It is filed as functional, BSC-40. More on the design: scale not given: the % may be the effect or the level left.
Series [5] can be described thus: Cytotoxicity against african green monkey BSC40 cells assessed as non-viable cells at 100 uM for 24 hrs by neutral red assay. It is filed as cell-based. Conditions: chlorocebus aethiops, bsc-40, 24 h. An outline of the steps:
as §1

Series [6] in a line: Cytotoxicity against african green monkey BSC40 cells assessed as non-viable cells at 50 uM for 24 hrs by neutral red assay. It is filed as cell-based. The conditions noted are these: chlorocebus aethiops, bsc-40, 24 h. An outline of the steps: as §1
Series [7] deals with Cantagalo virus. In words: Antiviral activity against Cantagalo virus replication in BSC-40 cells assessed as inhibition of viral protein accumulation at 50 uM after 24 hrs post infection by Western blot. It is filed as functional, organism-based. Background: Immunoblotting shows a protein as a band on a membrane.
In series [8] the test system is Cantagalo virus. In words: Antiviral activity against Cantagalo virus in african green monkey BSC40 cells assessed inhibition of viral yield at 100 uM after 24 hrs post infection by plaque assay. The class given is functional, BSC-40. More on the design: scale not given: the % may be the effect or the level left.
Series [9] has as its system Cantagalo virus. In words: Antiviral activity against Cantagalo virus replication in african green monkey BSC40 cells assessed as inhibition of viral protein accumulation after 24 hrs post infection by Western blot. It is filed as functional, organism-based. Conditions: BSC-40.
The next series deals with Vaccinia virus. In words: Antiviral activity against Vaccinia virus. The class given is functional, organism-based. The conditions noted are these: Orthopoxvirus vaccinia.
Series [10] has as its system Cantagalo virus. In words: Antiviral activity against Cantagalo virus in african green monkey BSC40 cells assessed inhibition of viral plaque formation at 100 uM after 48 hrs post infection. The class given is functional. Conditions: BSC-40, 48 h.
The nature of series [11]: Cytotoxicity against african green monkey BSC40 cells assessed as reduction in cell viability at 100 uM for 24 hrs by neutral red assay. Conditions: chlorocebus aethiops, bsc-40, 24 h. It is filed as cell-based. The method, boiled down:
as §1

A short description of series [12]: Cytotoxicity against african green monkey BSC40 cells assessed as change in cell morphology at 100 uM for 24 hrs by neutral red assay. It is filed as cell-based. Conditions: chlorocebus aethiops, bsc-40, 24 h.
A further series concerns Cowpox virus. In words: Antiviral activity against Cowpox virus. It is filed as functional, organism-based.

This note sets out measurements from ChEMBL document CHEMBL1153622, “Antiviral evaluation of N-amino-1,2,3-triazoles against Cantagalo virus replication in cell culture” (Eur J Med Chem, 2009).

In general, inhibition refers to the relative decrease from the control value, in per cent. As usually defined, the EC50 is the concentration at which the effect is half-maximal.

Each structure is given as a SMILES string. Active and inactive are the calls of the source. No cut-off for these calls is given here.

As for `Cc1c(C(=O)NN)nnn1Nc1ccccc1`, in the series with Cantagalo virus [1], the inhibition at 50 µM amounted to 6.1%.
Still for that read-out and setting: for `CCOC(=O)c1nnn(Nc2ccc(F)cc2)c1C` the value was 9.42%.
Same read-out and setting: for `Cc1c(C(=O)NN)nnn1Nc1ccc(Cl)cc1` the value was 3.79%; for `Cc1c(C(=O)NN)nnn1Nc1cc(Cl)ccc1Cl`, 9.71%.
As for `CCOC(=O)c1nnn(Nc2cc(Cl)ccc2Cl)c1C`, the inhibition at 50 µM in the series on Cantagalo virus [2] is 67.5%; in the series on Cantagalo virus [1] it was 47.2%. In addition, the viability at 24 h, 50 µM in [3] worked out at 60%.
Turning to `Cc1c(C(=O)NN)nnn1Nc1ccc(Br)cc1`, the inhibition at 50 µM in the series with Cantagalo virus [1] was 8.4%.
Same read-out and setting: for `CCOC(=O)c1nnn(Nc2ccccc2)c1C` the value was 15.2%; for `CCOC(=O)c1nnn(Nc2ccc(Cl)cc2)c1C`, 11%.
With `Cc1c(C(=O)NN)nnn1Nc1ccc(F)cc1`, the Activity with Cantagalo virus [4] was 71.2%; in series [5], 30%; in [6], 10%; in the series with Cantagalo virus [8], 80%; in the series on Cantagalo virus [9] it was “Dose-dependent effect”. Besides, the inhibition at 50 µM worked out at 55.7% with Cantagalo virus [2] and 48.3% in the series with Cantagalo virus [1]. Moreover, the result in the series with Cantagalo virus [7] was Active.
Regarding `Nc1ccn(C[C@@H](CO)OCP(=O)(O)O)c(=O)n1` [CIDOFOVIR], the EC50 with Vaccinia virus came to 10 µM.
For `CCOC(=O)c1nnn(Nc2ccc(Br)cc2)c1C`, in the series with Cantagalo virus [10], the inhibition at 100 µM turned out to be 84.6%. In addition, the Activity is reported as 52.6% in series [11] and “Toxic” in [12]. For the same molecule, in the series on Cantagalo virus [1], the inhibition at 50 µM was determined as 34.4%.
As to `O=C(NN1C(=O)[C@@H]2[C@@H]3C=C[C@@H]([C@H]4C[C@@H]34)[C@@H]2C1=O)c1ccc(C(F)(F)F)cc1` [TECOVIRIMAT], the EC50 in the series with Cowpox virus and in the series on Vaccinia virus was less than 0.5 µM in each case.
